Source: ChEMBL document CHEMBL2040727, “Substituted thiazoles VI. Synthesis and antitumor activity of new 2-acetamido- and 2 or 3-propanamido-thiazole analogs” (2012)

Experiments:
Format in all cases: functional
[1] = tested on: K562; experiment: Growth inhibition of human K562 cells at 10 uM after 48 hrs by coulter counter analysis; conditions: K562, 48 h, read-out: GI
Summary of the method: (§1)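 Single-dose NCI 60-line panel screen of test compounds. Cells grown in RPMI 1640 with 10% FBS. Compounds dissolved in DMSO, then diluted in phosphate buffer saline (final DMSO below 1%). Wells run in duplicate at 6 × 10⁴ cells/ml. Controls held PBS and DMSO at matching dilutions. Incubation 48 h at 37 °C under humidified 5% CO2. Cells diluted tenfold in saline and counted by Coulter counter. Percent growth inhibition taken from mean-graph of treated-cell growth.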

[2] = tested on: RPMI-8226; experiment: Growth inhibition of human RPMI8226 cells at 10 uM after 48 hrs by coulter counter analysis; conditions: RPMI-8226, 48 h, read-out: GI; summary of the method: as §1
[3] = tested on: HOP-62; experiment: Growth inhibition of human HOP62 cells at 10 uM after 48 hrs by coulter counter analysis; conditions: HOP-62, 48 h, read-out: GI; summary of the method: as §1
[4] = tested on: NCI-H226; experiment: Growth inhibition of human NCI-H226 cells at 10 uM after 48 hrs by coulter counter analysis; conditions: NCI-H226, 48 h, read-out: GI; summary of the method: as §1
[5] = tested on: NCI-H23; experiment: Growth inhibition of human NCI-H23 cells at 10 uM after 48 hrs by coulter counter analysis; conditions: NCI-H23, 48 h, read-out: GI; summary of the method: as §1
[6] = tested on: NCI-H322M; experiment: Growth inhibition of human NCI-H322M cells at 10 uM after 48 hrs by coulter counter analysis; conditions: read-out: GI; summary of the method: as §1
[7] = tested on: HCC 2998; experiment: Growth inhibition of human HCC2998 cells at 10 uM after 48 hrs by coulter counter analysis; conditions: HCC 2998, 48 h, read-out: GI; summary of the method: as §1
[8] = tested on: HCT-15; experiment: Growth inhibition of human HCT15 cells at 10 uM after 48 hrs by coulter counter analysis; conditions: HCT-15, 48 h, read-out: GI; summary of the method: as §1
[9] = tested on: HT-29; experiment: Growth inhibition of human HT-29 cells at 10 uM after 48 hrs by coulter counter analysis; conditions: HT-29, 48 h, read-out: GI; summary of the method: as §1
[10] = tested on: SW-620; experiment: Growth inhibition of human SW620 cells at 10 uM after 48 hrs by coulter counter analysis; conditions: SW-620, 48 h, read-out: GI
Summary of the method: (§2)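 Single-dose screen in the NCI 60 cell line panel. Cells grown in RPMI 1640 with 10% FBS. Compounds dissolved in DMSO and diluted in phosphate buffered saline, final DMSO under 1%. Duplicate wells seeded from culture at 6 × 10⁴ cells/ml. Incubated 48 h at 37 °C, humidified, 5% CO2. Cells diluted tenfold in saline and Coulter-counted. Percent growth inhibition computed against PBS/DMSO controls.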

[11] = tested on: SF-268; experiment: Growth inhibition of human SF268 cells at 10 uM after 48 hrs by coulter counter analysis; conditions: SF-268, 48 h, read-out: GI; summary of the method: as §1
[12] = tested on: SF-539; experiment: Growth inhibition of human SF539 cells at 10 uM after 48 hrs by coulter counter analysis; conditions: SF-539, 48 h, read-out: GI; summary of the method: as §1
[13] = tested on: LOX IMVI; experiment: Growth inhibition of human LOXIMVI cells at 10 uM after 48 hrs by coulter counter analysis; conditions: read-out: GI; summary of the method: as §1
[14] = tested on: Malme-3M; experiment: Growth inhibition of human MALME-3M cells at 10 uM after 48 hrs by coulter counter analysis; conditions: read-out: GI; summary of the method: as §1
[15] = tested on: MDA-MB-435; experiment: Growth inhibition of human MDA-MB-435 cells at 10 uM after 48 hrs by coulter counter analysis; conditions: MDA-MB-435, 48 h, read-out: GI; summary of the method: as §1
[16] = tested on: SK-MEL-28; experiment: Growth inhibition of human SK-MEL-28 cells at 10 uM after 48 hrs by coulter counter analysis; conditions: SK-MEL-28, 48 h, read-out: GI; summary of the method: as §1
[17] = tested on: SK-MEL-5; experiment: Growth inhibition of human SK-MEL-5 cells at 10 uM after 48 hrs by coulter counter analysis; conditions: SK-MEL-5, 48 h, read-out: GI; summary of the method: as §1
[18] = tested on: UACC-62; experiment: Growth inhibition of human UACC62 cells at 10 uM after 48 hrs by coulter counter analysis; conditions: UACC-62, 48 h, read-out: GI; summary of the method: as §2
[19] = tested on: IGROV-1; experiment: Growth inhibition of human IGROV1 cells at 10 uM after 48 hrs by coulter counter analysis; conditions: IGROV-1, 48 h, read-out: GI; summary of the method: as §1
[20] = tested on: OVCAR-4; experiment: Growth inhibition of human OVCAR4 cells at 10 uM after 48 hrs by coulter counter analysis; conditions: OVCAR-4, 48 h, read-out: GI; summary of the method: as §1
[21] = tested on: OVCAR-5; experiment: Growth inhibition of human OVCAR5 cells at 10 uM after 48 hrs by coulter counter analysis; conditions: OVCAR-5, 48 h, read-out: GI; summary of the method: as §1
[22] = tested on: OVCAR-8; experiment: Growth inhibition of human OVCAR8 cells at 10 uM after 48 hrs by coulter counter analysis; conditions: OVCAR-8, 48 h, read-out: GI; summary of the method: as §1
[23] = tested on: 786-0; experiment: Growth inhibition of human 786-0 cells at 10 uM after 48 hrs by coulter counter analysis; conditions: 786-0, 48 h, read-out: GI; summary of the method: as §1
[24] = tested on: A498; experiment: Growth inhibition of human A498 cells at 10 uM after 48 hrs by coulter counter analysis; conditions: A498, 48 h, read-out: GI; summary of the method: as §1
[25] = tested on: CAKI-1; experiment: Growth inhibition of human Caki1 cells at 10 uM after 48 hrs by coulter counter analysis; conditions: CAKI-1, 48 h, read-out: GI; summary of the method: as §1
[26] = tested on: RXF 393; experiment: Growth inhibition of human RXF393 cells at 10 uM after 48 hrs by coulter counter analysis; conditions: RXF 393, 48 h, read-out: GI; summary of the method: as §1
[27] = tested on: SN12C; experiment: Growth inhibition of human SN12C cells at 10 uM after 48 hrs by coulter counter analysis; conditions: read-out: GI; summary of the method: as §1
[28] = tested on: UO-31; experiment: Growth inhibition of human UO31 cells at 10 uM after 48 hrs by coulter counter analysis; conditions: UO-31, 48 h, read-out: GI; summary of the method: as §2
[29] = tested on: PC-3; experiment: Growth inhibition of human PC3 cells at 10 uM after 48 hrs by coulter counter analysis; conditions: PC-3, 48 h, read-out: GI; summary of the method: as §1
[30] = tested on: MDA-MB-231; experiment: Growth inhibition of human MDA-MB-231 cells at 10 uM after 48 hrs by coulter counter analysis; conditions: MDA-MB-231, 48 h, read-out: GI; summary of the method: as §1
[31] = Growth inhibition of human Hs 578T cells at 10 uM after 48 hrs by coulter counter analysis; conditions: read-out: GI; summary of the method: as §1
[32] = tested on: BT-549; experiment: Growth inhibition of human BT549 cells at 10 uM after 48 hrs by coulter counter analysis; conditions: BT-549, 48 h, read-out: GI; summary of the method: as §1
[33] = tested on: T47D; experiment: Growth inhibition of human T47D cells at 10 uM after 48 hrs by coulter counter analysis; conditions: read-out: GI; summary of the method: as §2
[34] = tested on: MDA-MB-468; experiment: Growth inhibition of human MDA-MB-468 cells at 10 uM after 48 hrs by coulter counter analysis; conditions: MDA-MB-468, 48 h, read-out: GI; summary of the method: as §1
[35] = tested on: CCRF-CEM; experiment: Growth inhibition of human CCRF-CEM cells at 10 uM after 48 hrs by coulter counter analysis; conditions: read-out: GI; summary of the method: as §1

| SMILES | inhibition of growth at 10 µM [1] [%] | inhibition of growth at 10 µM [2] [%] | inhibition of growth at 10 µM [3] [%] | inhibition of growth at 10 µM [4] [%] | inhibition of growth at 10 µM [5] [%] | inhibition of growth at 10 µM [6] [%] | inhibition of growth at 10 µM [7] [%] | inhibition of growth at 10 µM [8] [%] | inhibition of growth at 10 µM [9] [%] | inhibition of growth at 10 µM [10] [%] | inhibition of growth at 10 µM [11] [%] | inhibition of growth at 10 µM [12] [%] | inhibition of growth at 10 µM [13] [%] | inhibition of growth at 10 µM [14] [%] | inhibition of growth at 10 µM [15] [%] | inhibition of growth at 10 µM [16] [%] | inhibition of growth at 10 µM [17] [%] | inhibition of growth at 10 µM [18] [%] | inhibition of growth at 10 µM [19] [%] | inhibition of growth at 10 µM [20] [%] | further results |
| --- | --- | --- | --- | --- | --- | --- | --- | --- | --- | --- | --- | --- | --- | --- | --- | --- | --- | --- | --- | --- | --- |
| Cc1csc(NC(=O)C(C)N2CCN(C)CC2)n1 (stereo not given) | < 10 | < 10 | 10.9 | < 10 | 19.8 | < 10 | < 10 | 25.5 | < 10 | < 10 | < 10 | < 10 | 46.4 | 17.6 | 11.2 | < 10 | 11.3 | 24 | < 10 | 16.2 | inhibition of growth at 10 µM [21]: < 10%; inhibition of growth at 10 µM [22]: < 10%; inhibition of growth at 10 µM [23]: < 10%; inhibition of growth at 10 µM [24]: < 10%; inhibition of growth at 10 µM [25]: < 10%; inhibition of growth at 10 µM [26]: < 10%; inhibition of growth at 10 µM [27]: 11.5%; inhibition of growth at 10 µM [28]: < 10%; inhibition of growth at 10 µM [29]: < 10%; inhibition of growth at 10 µM [30]: 13.3%; inhibition of growth at 10 µM [31]: < 10%; inhibition of growth at 10 µM [32]: 13.3%; inhibition of growth at 10 µM [33]: < 10%; inhibition of growth at 10 µM [34]: 11.1%; inhibition of growth at 10 µM [35]: 41.1% |
| CC(C(=O)Nc1nccs1)N1CCN(c2ccccc2)CC1 (stereo not given) | < 10 | < 10 | < 10 | < 10 | < 10 | < 10 | < 10 | < 10 | < 10 | < 10 | < 10 | < 10 | < 10 | < 10 | < 10 | < 10 | < 10 | < 10 | < 10 | < 10 | inhibition of growth at 10 µM [21]: < 10%; inhibition of growth at 10 µM [22]: < 10%; inhibition of growth at 10 µM [23]: < 10%; inhibition of growth at 10 µM [24]: < 10%; inhibition of growth at 10 µM [25]: < 10%; inhibition of growth at 10 µM [26]: < 10%; inhibition of growth at 10 µM [27]: < 10%; inhibition of growth at 10 µM [28]: < 10%; inhibition of growth at 10 µM [29]: < 10%; inhibition of growth at 10 µM [30]: < 10%; inhibition of growth at 10 µM [31]: < 10%; inhibition of growth at 10 µM [32]: < 10%; inhibition of growth at 10 µM [33]: < 10%; inhibition of growth at 10 µM [34]: < 10%; inhibition of growth at 10 µM [35]: < 10% |
| Cc1csc(NC(=O)C(C)N2CCN(c3ccccc3)CC2)n1 (stereo not given) | < 10 | < 10 | < 10 | 11.7 | < 10 | < 10 | < 10 | < 10 | < 10 | < 10 | < 10 | < 10 | < 10 | < 10 | < 10 | < 10 | < 10 | < 10 | < 10 | < 10 | inhibition of growth at 10 µM [21]: < 10%; inhibition of growth at 10 µM [22]: < 10%; inhibition of growth at 10 µM [23]: < 10%; inhibition of growth at 10 µM [24]: < 10%; inhibition of growth at 10 µM [25]: < 10%; inhibition of growth at 10 µM [26]: < 10%; inhibition of growth at 10 µM [27]: < 10%; inhibition of growth at 10 µM [28]: 17.9%; inhibition of growth at 10 µM [29]: < 10%; inhibition of growth at 10 µM [30]: < 10%; inhibition of growth at 10 µM [31]: < 10%; inhibition of growth at 10 µM [32]: < 10%; inhibition of growth at 10 µM [33]: < 10%; inhibition of growth at 10 µM [34]: < 10%; inhibition of growth at 10 µM [35]: < 10% |
